# Source: ChEMBL document CHEMBL1121917, “Structure--activity relationships in a broad-spectrum anthelmintic series. Acid chloride phenylhydrazones. 1. Aryl substitutions and chloride variations” (1981)
# Tests used:
# Canis familiaris [1] = species: Canis familiaris; test: Percent reduction in Uncinaria eggs per gram, after treatment of 100 mg/dog dose of compound in a single treatment; format: functional, Canis lupus familiaris, Egg
# Canis familiaris [2] = species: Canis familiaris; test: Percentt reduction in Toxascaris eggs per gram, after treatment of 100 mg/dog dose of compound in a single treatment; format: functional, Canis lupus familiaris, Egg
# Canis familiaris [3] = species: Canis familiaris; test: Percent reduction in Ancylostoma eggs per gram, after treatment of 100 mg/dog dose of compound in a single treatment; format: functional, Canis lupus familiaris, Egg
# Procedure, shortened: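 Dogs naturally infected with Toxascaris leonina were experimentally infected with mixed Ancylostoma caninum and Uncinaria stenocephala larvae. Finely ground compound was given orally in gelatin capsules. Fecal egg counts were taken three times before and three times after treatment, and activity was taken as the fall in egg counts.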
# Mus musculus [4] = species: Mus musculus; test: Percent clearance of Nematospiroides dubius from mouse after oral treatment of 1.87 mg/mouse/day; format: functional
# Procedure, shortened: (§1)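 Mice naturally carrying Syphacia obvelata were experimentally infected with Nematospiroides dubius and Hymenolepis nana, then grouped after a 2-week prepatency. Finely ground compound was suspended in aqueous 0.10% carboxymethylcellulose, 0.04% polysorbate 80 and 0.0042% polyparaben, and 0.1 mL was given orally by cannula once daily for 4 days to five mice. Necropsy followed 2 days later, scoring presence or absence of each parasite. Control clearance was subtracted from the treated clearance.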
# Ovis aries [5] = test: Percent reduction in Trichostrongylus eggs per gram, after treatment with 350 mg/kg dose of compound perorally in sheep; format: functional, Egg; settings: route oral
# Ovis aries [6] = test: Percent reduction in Trichostrongylus eggs per gram, after treatment with 400 mg/kg dose of compound perorally in sheep; format: functional, Egg; settings: route oral
# Procedure, shortened: (§2)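 Naturally parasitized lambs, dosed orally either with a suspension by stomach tube or with finely ground compound in gelatin capsules by balling gun. Activity was scored by the clinical test method, meaning a significant fall in helminth egg counts after treatment.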
# Ovis aries [7] = test: Percent reduction in Trichostrongylus eggs per gram, after treatment with 450 mg/kg dose of compound perorally in sheep; format: functional, Egg; settings: route oral; procedure, shortened: as §2
# Ovis aries [8] = test: Percent reduction in Trichostrongylus eggs per gram, treatment of 100 mg/kg dose of compound perorally in sheep; format: functional, Egg; settings: route oral
# Ovis aries [9] = test: Percent reduction in Trichuris eggs per gram, after treatment of 100 mg/kg dose of compound perorally in sheep; format: functional, Egg; settings: route oral
# Ovis aries [10] = test: Percent reduction in Trichuris eggs per gram, after treatment of with 200 mg/kg dose of compound perorally in sheep; format: functional, Egg; settings: route oral
# Ovis aries [11] = test: Percent reduction in Trichuris eggs per gram, after treatment with 400 mg/kg dose of compound perorally in sheep; format: functional, Egg; settings: route oral; procedure, shortened: as §2
# Ovis aries [12] = test: Percent reduction in Haemonchus eggs per gram, after treatment of 250 mg/kg dose of compound perorally in sheep; format: functional, Egg; settings: route oral
# Procedure, shortened: (§3)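 Naturally parasitized lambs received compound orally, either as the aqueous suspension by stomach tube or as finely ground powder in gelatin capsules by balling gun. Activity was judged by the clinical test method, as a significant decrease in posttreatment helminth egg counts.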
# Ovis aries [13] = test: Percent reduction in Strongyloides eggs per gram, after treatment of 100 mg/kg dose of compound perorally in sheep; format: functional, Egg; settings: route oral; procedure, shortened: as §2
# Ovis aries [14] = test: Percent reduction in Strongyloides eggs per gram, after treatment with 450 mg/kg dose of compound perorally in sheep; format: functional, Egg; settings: route oral; procedure, shortened: as §2
# Ovis aries [15] = test: Percent reduction in Haemonchus eggs per gram, after treatment of 200 mg/kg dose of compound perorally in sheep; format: functional, Egg; settings: route oral; procedure, shortened: as §3
# Ovis aries [16] = test: Percent reduction in Nematodirus eggs per gram, after treatment with 250 mg/kg dose of compound perorally in sheep; format: functional, Egg; settings: route oral
# Procedure, shortened: (§4)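 Naturally parasitized lambs were dosed orally at the stated mg/kg. Dosing was either as a suspension of finely ground compound by stomach tube, or as ground compound weighed into gelatin capsules and given by balling gun. Activity was scored by the clinical test method: the decrease in posttreatment helminth eggs per gram.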
# Ovis aries [17] = test: Percent reduction in Nematodirus eggs per gram, after treatment with 350 mg/kg dose of compound perorally in sheep; format: functional, Egg; settings: route oral; procedure, shortened: as §4
# Ovis aries [18] = test: Percent reduction in Nematodirus eggs per gram, after treatment with 400 mg/kg dose of compound perorally in sheep; format: functional, Egg; settings: route oral; procedure, shortened: as §4
# Ovis aries [19] = test: Percent reduction in Oesophagostomum eggs per gram, after treatment of 100 mg/kg dose of compound perorally in sheep; format: functional, Egg; settings: route oral; procedure, shortened: as §4
# Ovis aries [20] = test: Percent reduction in Haemonchus eggs per gram, after treatment with 450 mg/kg dose of compound perorally in sheep; format: functional, Egg; settings: route oral; procedure, shortened: as §4
# Ovis aries [21] = test: Percent reduction in Moniezia eggs per gram, after treatment of 200 mg/kg dose of compound perorally in sheep; format: functional, Egg; settings: route oral; procedure, shortened: as §4
# Ovis aries [22] = test: Percent reduction in Moniezia eggs per gram, after treatment with 400 mg/kg dose of compound perorally in sheep; format: functional, Egg; settings: route oral; procedure, shortened: as §4
# Ovis aries [23] = test: Percent reduction in Nematodirus eggs per gram, after treatment of 200 mg/kg dose of compound perorally in sheep; format: functional, Egg; settings: route oral; procedure, shortened: as §4
# Ovis aries [24] = test: Percent reduction in Nematodirus eggs per gram, after treatment of 100 mg/kg dose of compound perorally in sheep; format: functional, Egg; settings: route oral; procedure, shortened: as §4
# Ovis aries [25] = test: Percent reduction in Strongyloides eggs per gram, after treatment with 350 mg/kg dose of compound perorally in sheep; format: functional, Egg; settings: route oral; procedure, shortened: as §2
# Ovis aries [26] = test: Percent reduction in Strongyloides eggs per gram, after treatment with 400 mg/kg dose of compound perorally in sheep; format: functional, Egg; settings: route oral; procedure, shortened: as §2
# Ovis aries [27] = test: Percent reduction in Ostertagia eggs per gram, after treatment with 350 mg/kg dose of compound perorally in sheep; format: functional, Egg; settings: route oral; procedure, shortened: as §2
# Ovis aries [28] = test: Percent reduction in Ostertagia eggs per gram, after treatment with 400 mg/kg dose of compound perorally in sheep; format: functional, Egg; settings: route oral; procedure, shortened: as §2
# Ovis aries [29] = test: Percent reduction in Ostertagia eggs per gram, after treatment with 450 mg/kg dose of compound perorally in sheep; format: functional, Egg; settings: route oral; procedure, shortened: as §2
# Ovis aries [30] = test: Percent reduction in Trichostrongylus eggs per gram, after ral treatment of 200 mg/kg dose of compound perorally in sheep; format: functional, Egg; settings: route oral; procedure, shortened: as §2
# Ovis aries [31] = test: Percent reduction in Trichostrongylus eggs per gram, after oral treatment of 250 mg/kg dose of compound perorally in sheep; format: functional, Egg; procedure, shortened: as §2
# Ovis aries [32] = test: Percent reduction in Oesophagostomum eggs per gram, after treatment with 350 mg/kg dose of compound perorally in sheep; format: functional, Egg; settings: route oral; procedure, shortened: as §4
# Ovis aries [33] = test: Percent reduction in Oesophagostomum eggs per gram, after treatment with 400 mg/kg dose of compound perorally in sheep; format: functional, Egg; settings: route oral; procedure, shortened: as §4
# Ovis aries [34] = test: Percent reduction in Ostertagia eggs per gram, after oral treatment of 250 mg/Kg dose of compound perorally in sheep; format: functional, Egg; procedure, shortened: as §4
# Ovis aries [35] = test: Percent reduction in Haemonchus eggs per gram, after oral treatment of 100 mg/kg dose of compound perorally in sheep; format: functional, Egg; procedure, shortened: as §3
# Ovis aries [36] = test: Percent reduction in Oesophagostomum eggs per gram, after treatment of 200 mg/kg dose of compound perorally in sheep; format: functional, Egg; settings: route oral; procedure, shortened: as §4
# Ovis aries [37] = test: Percent reduction in Oesophagostomum eggs per gram, after treatment with 250 mg/kg dose of compound perorally in sheep; format: functional, Egg; settings: route oral; procedure, shortened: as §4
# Ovis aries [38] = test: Percent reduction in Trichuris eggs per gram, after treatment with 250 mg/kg dose of compound perorally in sheep; format: functional, Egg; settings: route oral; procedure, shortened: as §2
# Ovis aries [39] = test: percent reduction in Strongyloides eggs per gram, after treatment with 250 mg/kg dose of compound perorally in sheep; format: functional, Egg; settings: route oral
# Ovis aries [40] = test: Percent reduction in Ostertagia eggs per gram, after treatment of 200 mg/kg dose of compound perorally in sheep; format: functional, Egg; settings: route oral; procedure, shortened: as §4
# Ovis aries [41] = test: Percent reduction in Cooperia eggs per gram, after treatment of 100 mg/kg dose of compound perorally in sheep; format: functional, Egg; settings: route oral; procedure, shortened: as §3
# Ovis aries [42] = test: Percent reduction in Cooperia eggs per gram, after treatment of 200 mg/kg dose of compound perorally in sheep; format: functional, Egg; settings: route oral; procedure, shortened: as §3
# Ovis aries [43] = test: Percent reduction in Cooperia eggs per gram, after treatment with 400 mg/kg dose of compound perorally in sheep; format: functional, Egg; settings: route oral; procedure, shortened: as §3
# Ovis aries [44] = test: Percent reduction in Strongyloides eggs per gram, after treatment of 200 mg/kg dose of compound perorally in sheep; format: functional, Egg; settings: route oral; procedure, shortened: as §2
# Ovis aries [45] = test: Percent reduction in Ostertagia eggs per gram, after treatment of 100 mg/kg dose of compound perorally in sheep; format: functional, Egg; settings: route oral; procedure, shortened: as §4
# Mus musculus [46] = species: Mus musculus; test: Percent clearance of Hymenolepis nana from mouse after oral treatment of 1.87 mg/mouse/day; format: functional; procedure, shortened: as §1
# Ovis aries [47] = test: Percent reduction in Trichuris eggs per gram, after treatment with 450 mg/kg dose of compound perorally in sheep; format: functional, Egg; settings: route oral; procedure, shortened: as §2
# Ovis aries [48] = test: Percent reduction in Haemonchus eggs per gram, after treatment with 400 mg/kg dose of compound perorally in sheep; format: functional, Egg; settings: route oral; procedure, shortened: as §4
# Ovis aries [49] = test: Percent reduction in Trichuris eggs per gram, after treatment with 350 mg/kg dose of compound perorally
# Mus musculus [50] = species: Mus musculus; test: Percent clearance of Nematospiroides dubius from mouse after oral treatment of 0.12 mg/mouse/day; format: functional; procedure, shortened: as §1
# Mus musculus [51] = species: Mus musculus; test: Percent clearance of Hymenolepis nana from mouse after oral treatment of 0.12 mg/mouse/day; format: functional; procedure, shortened: as §1
smiles,measurement,setting,value
FC(F)(F)c1cccc(/C(Cl)=N/Nc2ccccc2)c1,Reduction,Canis familiaris [1],100%
same,Reduction,Canis familiaris [2],100%
same,Reduction,Canis familiaris [3],100%
same,Parasite_Clearance,Mus musculus [4],0%
same,Reduction,Ovis aries [5],100%
same,Reduction,Ovis aries [6],100%
same,Reduction,Ovis aries [7],100%
same,Reduction,Ovis aries [8],97%
same,Reduction,Ovis aries [9],35%
same,Reduction,Ovis aries [10],0%
same,Reduction,Ovis aries [11],62%
same,Reduction,Ovis aries [12],84%
same,Reduction,Ovis aries [13],98%
same,Reduction,Ovis aries [14],100%
same,Reduction,Ovis aries [15],99%
same,Reduction,Ovis aries [16],29%
same,Reduction,Ovis aries [17],100%
same,Reduction,Ovis aries [18],100%
same,Reduction,Ovis aries [19],100%
same,Reduction,Ovis aries [20],100%
same,Reduction,Ovis aries [21],100%
same,Reduction,Ovis aries [22],100%
same,Reduction,Ovis aries [23],100%
same,Reduction,Ovis aries [24],100%
same,Reduction,Ovis aries [25],100%
same,Reduction,Ovis aries [26],100%
same,Reduction,Ovis aries [27],100%
same,Reduction,Ovis aries [28],100%
same,Reduction,Ovis aries [29],100%
same,Reduction,Ovis aries [30],99%
same,Reduction,Ovis aries [31],71%
same,Reduction,Ovis aries [32],100%
same,Reduction,Ovis aries [33],100%
same,Reduction,Ovis aries [34],86%
same,Reduction,Ovis aries [35],98%
same,Reduction,Ovis aries [36],100%
same,Reduction,Ovis aries [37],91%
same,Reduction,Ovis aries [38],57%
same,Reduction,Ovis aries [39],59%
same,Reduction,Ovis aries [40],100%
same,Reduction,Ovis aries [41],100%
same,Reduction,Ovis aries [42],100%
same,Reduction,Ovis aries [43],100%
same,Reduction,Ovis aries [44],100%
same,Reduction,Ovis aries [45],98%
same,Parasite_Clearance,Mus musculus [46],75%
same,Reduction,Ovis aries [47],0%
same,Reduction,Ovis aries [48],100%
same,Reduction,Ovis aries [49],0%
Cc1cccc(/C(Cl)=N/Nc2ccccc2)c1,Parasite_Clearance,Mus musculus [50],0%
same,Parasite_Clearance,Mus musculus [51],0%
